Wnt bcat act: Wnt/beta-catenin pathway activation; AID 743398; Wnt/beta-catenin reporter cell assay, activator, plate reader; 300,000 tested, 1.2% active; activation, % at 9.35 µM; in the data active = activation above about 30%, passing the limit was not always enough; inconclusive = no clear call, values can overlap the other calls;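 note: 0% = neutral control wells and 100% = positive control wells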
MITF act: activators of MITF-driven TRPM1 promoter activity in SK-MEL-5 cells. SK-MEL-5 TRPM1-promoter luciferase, 24 h; % of positive control, neutral wells = 0. activation, % at 12.5 µM. 300,000 tested, 0.75% active. AID 588334;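 active = mean activation of at least 80% with every replicate also reaching 80%; inconclusive = mean reaches 80% but some replicate falls short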;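 note: 0% = neutral control wells and 100% = parthenolide positive control wells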
Cneo AK release: Cryptococcus neoformans lysis via adenylate kinase release; C. neoformans lysis, adenylate kinase release luminescence, 4 h; normalised: neutral wells 0, clomiphene wells 100; lysis activity, % at 15 µM; 360,000 tested, 0.2% active;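 active = mean lysis activity across replicates of at least 80%, whatever share of replicates individually reach that level; inactive = mean lysis activity below 80%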
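read-out = cell lysis signal | test system = log-phase Cryptococcus neoformans yeast cells | input = cells at 5 × 10^6 per mL | medium = fresh YPD growth medium | signal = luminescent adenylate kinase detection reagent | timing = 4 h at 37 °C static, read 1 h later | dosing = single dose | controls = Clomiphene as positive lysis control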
ERAP1 inh: blocks human ERAP1 aminopeptidase activity; Q9NZ08; recombinant ERAP1, Leu-AMC fluorescence, 60 min; inhibition, % at 10.7 µM; 340,000 tested, 0.15% active;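 active = mean replicate inhibition of at least 30%, or all replicates individually reaching that 30% level; inactive = mean below 30% and not every replicate reaching it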;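 note: 0% = neutral control wells and 100% = L-leucinethiol positive control wells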
esBAF inh: blocks esBAF chromatin remodeling in mouse ES cells. Bmi1-luciferase knock-in reporter, 24 h; 100% = twice the neutral-well signal. reporter increase, % at 12.5 µM. 350,000 tested, 2% active; in the data active = activation above about 40%; inconclusive = no clear call, values can overlap the other calls;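 note: 0% = median of the plate's neutral control wells and 100% = double that signal; a rise in the Bmi1 reporter signal indicates esBAF inhibition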
HIV Env fusion: HIV envelope-mediated fusion inhibition | 360,000 tested, 1.1% active | inhibition, % at 12.3 µM | HeLa-JRFL Env/CEM21 cell fusion, luciferase;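 active = mean replicate inhibition score of at least 50 and every replicate individually at or above 50; inconclusive = only one of the two criteria met; inactive = mean below 50 and not all replicates reaching 50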;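 note: 0% = plate neutral controls and 100% = maraviroc near 300 nM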
* hit, by the source's call; ? = inconclusive; . = no result given; [ ] = another dose, or the depositor's remark. Rows were chosen to be rich in hits. Some 3.5% of all compounds tested hit in one or more screens of this group.

SMILES	Wnt bcat act	MITF act	Cneo AK release	ERAP1 inh	esBAF inh	HIV Env fusion
C[C@H](CO)N1C[C@H](C)[C@@H](CN(C)C(=O)Cc2ccncc2)Oc2cc(C#CC3(O)CCCC3)ccc2S1(=O)=O	.	.	.	.	-5.2	-9.4[16.7 µM]
CC(C)NC(=O)N(C)C[C@H]1Oc2ncc(C#CC3CC3)cc2C(=O)N([C@@H](C)CO)C[C@H]1C	.	.	37.5	1.2	3.0	-38.5[16.7 µM]
CCCNC(=O)C[C@H]1CC[C@@H]2[C@@H](COc3ccc(NC(=O)C4CCCC4)cc3C(=O)N2C)O1	.	.	0.7	0.7	-0.3	7.8[16.7 µM]
O=C(CSc1nnc(-c2cccc(F)c2)o1)N1CCOCC1	4.1	37.9	-0.5	0.4	25.9	-27.6
CCC(=O)Nc1cccc(-c2nc3ccccc3o2)c1	17.1	15.7	-5.2	.	60.4*	-156.0
CSc1nc(-c2ccccc2)nn1S(=O)(=O)c1ccccc1	1.8	2.5	0.6	.	8.2	.
O=S(=O)(c1ccc(Cl)cc1)N1CCC(n2cnc3cc(C(F)(F)F)ccc32)CC1	.	0.9	.	.	-2.7	63.8*
Cc1noc(C)c1NC(=O)Nc1ccc2c(c1)C(=O)N([C@H](C)CO)C[C@H](C)[C@H](CN(C)C(=O)c1ccccc1)OCCCC[C@H](C)O2	.	.	-2.9	-0.4	1.0	-9.2[16.7 µM]
Cc1ccc(-n2nc(C(=O)c3ccccc3)n3c(=O)cc(-c4ccccc4)nc23)cc1	.	4.0	-2.1	.	84.0*	.
COc1cccc(-c2cn(CC[C@H]3CC[C@H](NS(=O)(=O)Cc4ccccc4)[C@@H](CO)O3)nn2)c1	.	.	0.5	-2.5	5.7	-2.7[16.7 µM]
CCC(C)NC(=O)c1cc2cc3ccc(OC)cc3nc2s1 (stereo unspecified)	45.0*	31.5	-2.5	.	-11.2	-410.9
O=C(Nc1ccc2nsnc2c1)C1CC1	.	3.7	3.5	1.6	-10.4	-2.7
Cc1ccc(-c2cnc3c(c2)C(=O)N([C@@H](C)CO)C[C@@H](C)[C@H](CN(C)C(=O)c2cccnc2)O3)cc1	.	.	3.1	0.1	9.6	-0.7[16.7 µM]
CC(=O)Nc1cccc(C(=O)OCC(=O)NC(=O)c2ccccc2)c1	6.3	5.3	-1.3	-0.6	9.4	4.9
CN(C)c1cccc(C(=O)Nc2cccc(S(=O)(=O)NC3=NCCC3)c2)c1	9.4	6.3	-8.2	1.7	54.8*	-40.7
O=S(=O)(c1ccccc1)N1[C@@H]2CNC[C@H]1C2c1ccc(-c2ccccc2)cc1 (stereo partly specified)	.	.	.	-0.3	.	.
COC(=O)C1=C(C(=O)OC)[C@]2([C@H]3CC=CCN[C@@H](Cc4ccccc4)C(=O)N3Cc3ccccc3)C=C[C@H]1O2	-11.5	-10.9	2.2	-4.8	-4.5	58.2*
O=C(COC(=O)C12CC3CC(CC(O)(C3)C1)C2)NCCc1ccc(Cl)cc1	-1.8	9.2	.	-4.6	.	12.7
COCC(=O)Nc1ccc2c(c1)C(=O)N(C)C[C@@H](OC)[C@H](C)CN(CCC(F)(F)F)[C@@H](C)CO2	.	.	53.8	3.6	-2.9	-9.2[16.7 µM]
COc1ccc2[nH]c(O)c(N=NC(=O)c3ccc(NS(=O)(=O)c4cccs4)cc3)c2c1	18.6	40.8	-2.9	0.6	44.2*	-31.5
CC(=O)N1[C@@H]2c3ccc(C4=CCCC4)c(=O)n3C[C@H]1[C@H](CO)[C@H]2C(=O)NC1CCCC1	.	.	.	-0.1	.	.
N/C(=N\OC(=O)c1ccc(Br)cc1)c1ccncc1	11.6	97.9*	.	-0.8	?	-80.0
CS(=O)(=O)Nc1ccc2c(c1)[C@@H]1C[C@@H](CC(=O)O)O[C@@H](CO)[C@@H]1O2	.	.	.	-0.3	.	.
C[C@@H]1CN([C@H](C)CO)S(=O)(=O)c2ccc(C3=CCCC3)cc2O[C@H]1CN(C)C(=O)c1ccccn1	.	.	6.9	-3.8	6.3	-4.3[16.7 µM]
O=C(Nc1ccc(F)c(Cl)c1)c1ccccc1NC(=O)C1CCCCC1C(=O)O (stereo unspecified)	3.7	.	-3.5	-4.2	66.3*	-5.5
SMILES	Wnt bcat act	MITF act	Cneo AK release	ERAP1 inh	esBAF inh	HIV Env fusion
Cc1ccc2nc(-c3ccc(NC(=O)CSCC(=O)O)cc3)sc2c1	71.8*	103.0*	-7.0	-0.2	26.2	-54.3
Oc1c(C=Nc2cccc3cccnc23)sc2ccccc12	-14.1	.	.	.	.	-8.6
COc1ccccc1C(=O)Nc1nnc(SCC(=O)NCC2CCCO2)s1 (stereo unspecified)	33.7*	?	-3.5	-0.2	5.3	-37.0
O=C(Nc1ccccc1O)c1ccc(NC(=O)C2CC2)cc1	68.5*	49.1	0.4	-3.9	23.5	-44.2
CCC1(C)N=C(c2ccc3c(c2)OCO3)CC(c2ccccc2O)N1 (stereo unspecified)	13.7	39.6	-2.0	1.3	46.0*	.
C/C(=N/N=C(/C)c1cccs1)c1cccs1	15.1	.	-0.5	-4.0	47.6*	-166.8

Bioassay records deposited in PubChem by Broad Institute.
